Reference: ChEMBL document CHEMBL3228030, “Bicyclic pyrazolines, potential central nervous system depressants and antiinflammatory agents” (J Med Chem, 1979)
Calls of active or inactive are those of the source. No cut-off for these calls is given here.

Key:
Rattus norvegicus [1] = experiment: Antiinflammatory activity in Sprague-Dawley rat assessed as inhibition of carrageenan-induced paw edema at 150 mg/kg, po after 3 hrs; assay type: functional
Outline: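 Given by mouth in 1 mL water or 1% aqueous sodium carboxymethylcellulose to adult Charles River Sprague-Dawley rats (seven per group), 2 h before a footpad injection of 0.05 mL 1% carrageenan in pyrogen-free saline. After 3 h, rats were killed and paws removed and weighed, with the contralateral paw as control. Read-out was percent inhibition of edema.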

Rattus norvegicus [2] = experiment: Central nervous system activity in ip dosed rat assessed as induction of depressant; assay type: functional
Outline: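 Young adult female rats received 5% solutions or dispersions (two drops Tween 80) in water at 200, 100 and 50 mg/kg. Compounds active at 50 mg/kg were also given at 25 and 12.5 mg/kg. The ED value was the lowest dose that decreased motor activity in 2/2 rats.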

Rattus norvegicus [3] = experiment: Toxicity in Sprague-Dawley rat assessed as induction of ulcer at 150 to 600 mg/kg, po after 6 hrs; assay type: organism-based; design: dose 150-600 mg/kg, route oral; details: in vivo
Outline: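 Male Sprague-Dawley rats were kept without food pellets, with free access to water containing 5% dextrose, for 48 h. The compound, dissolved or suspended in water, was then given by gavage at 150, 300 and 600 mg/kg, eight rats per dose.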

[4] = Toxicity in po dosed Sprague-Dawley rat; assay type: organism-based; details: in vivo
Rattus norvegicus [5] = experiment: Central nervous system activity in rat assessed as induction of depressant at 100 mg/kg, po; assay type: functional, organism-based; design: dose 100 mg/kg
Rattus norvegicus [6] = experiment: Toxicity in rat at 100 mg/kg, ip; assay type: organism-based; design: dose 100 mg/kg, route intraperitoneal; details: in vivo

| SMILES | inhibition in vivo at 150 mg/kg (Rattus norvegicus [1]) [%] | ED (Rattus norvegicus [2]) [mg/kg] | further results |
| --- | --- | --- | --- |
| CN1C/C(=C\c2ccc(Cl)cc2)C2=NN(C)C(c3ccc(Cl)cc3)C2C1.Cl (configuration not stated) | 17 | >200 | – |
| CN(C)CCN1N=C2/C(=C\c3ccccc3)CCCC2C1c1ccccc1.O=C(O)/C=C\C(=O)O (configuration not stated) | – | 100 | – |
| CN1CCN(CCCN2N=C3/C(=C\c4ccccc4)CCCC3C2c2ccccc2)CC1.O=C(O)/C=C\C(=O)O (configuration not stated) | – | 200 | – |
| CN1C/C(=C\c2ccccc2)C2=NN(CC(F)(F)F)C(c3ccccc3)C2C1.Cl (configuration not stated) | 27 | 100 | – |
| CCCCC1C(=O)N(c2ccccc2)N(c2ccccc2)C1=O [PHENYLBUTAZONE] | 51 | – | Activity (Rattus norvegicus [3]): Non-toxic; LD50 [4]: 1200 mg/kg |
| CN1C/C(=C\c2ccccc2Cl)C2=NN(C)C(c3ccccc3Cl)C2C1.Cl (configuration not stated) | – | >200 | – |
| CN1C/C(=C\c2ccccc2)C2=NN(CCCc3ccccc3)C(c3ccccc3)C2C1.Cl (configuration not stated) | – | >200 | – |
| CN1C/C(=C\c2cccc(Cl)c2)C2=NN(C)C(c3cccc(Cl)c3)C2C1.Cl (configuration not stated) | – | >200 | – |
| CCN(CC)CCCN1N=C2/C(=C\c3ccccc3)CCCC2C1c1ccccc1.O=C(O)/C=C\C(=O)O (configuration not stated) | – | 100 | – |
| CN1N=C2/C(=C\c3ccccc3)CCCC2C1c1ccccc1 (configuration not stated) | – | >200 | – |
| CCCC(C)(COC(N)=O)COC(N)=O [MEPROBAMATE] | – | 50 | – |
| CCN1N=C2/C(=C/c3ccccc3)CN(C)CC2C1c1ccccc1.Cl (configuration not stated) | – | >200 | – |
| CN1N=C2/C(=C/c3ccccc3)CNCC2C1c1ccccc1.Cl (configuration not stated) | – | 12.5 | Activity (Rattus norvegicus [5]): Active |
| CCN1C/C(=C\c2ccccc2)C2=NN(C)C(c3ccccc3)C2C1.Cl (configuration not stated) | – | 200 | – |
| CCC(=O)N1C/C(=C\c2ccccc2)C2=NN(C)C(c3ccccc3)C2C1 (configuration not stated) | – | 200 | – |
| CN(C)CCCN1N=C2/C(=C/c3ccccc3)CN(CCc3ccccc3)CC2C1c1ccccc1.O=C(O)/C=C\C(=O)O (configuration not stated) | – | >200 | – |
| CCCN1N=C2/C(=C/c3ccccc3)CN(C)CC2C1c1ccccc1.O=P(O)(O)O (configuration not stated) | 47 | 100 | Activity (Rattus norvegicus [3]): Non-toxic; LD50 [4]: 5400 mg/kg |
| CN1N=C2/C(=C/c3ccccc3)CN(C(N)=O)CC2C1c1ccccc1 (configuration not stated) | – | >200 | – |

| SMILES | inhibition in vivo at 150 mg/kg (Rattus norvegicus [1]) [%] | ED (Rattus norvegicus [2]) [mg/kg] | further results |
| --- | --- | --- | --- |
| CC(=O)N1C/C(=C\c2ccccc2)C2=NN(C)C(c3ccccc3)C2C1 (configuration not stated) | – | 100 | – |
| C(=C1\CCCC2C1=NN(CCCN1CCOCC1)C2c1ccccc1)/c1ccccc1.Cl (configuration not stated) | 30 | 100 | – |
| CNC(=O)N1C/C(=C\c2ccccc2)C2=NN(C)C(c3ccccc3)C2C1.Cl (configuration not stated) | – | >200 | – |
| CN1C/C(=C\c2ccccc2)C2=NNC(c3ccccc3)C2C1.Cl (configuration not stated) | – | 50 | – |
| CCCCN1N=C2/C(=C/c3ccccc3)CN(C)CC2C1c1ccccc1.Cl (configuration not stated) | 26 | >200 | – |
| CN1N=C2/C(=C/c3ccccc3)CN(CCc3ccccc3)CC2C1c1ccccc1.Cl (configuration not stated) | 32 | 100 | – |
| CN1N=C2/C(=C/c3ccccc3)CN(Cc3ccccc3)CC2C1c1ccccc1.Cl (configuration not stated) | 0 | 100 | – |
| C(=C1\CCCC2C1=NN(CCCN1CCCCC1)C2c1ccccc1)/c1ccccc1.O=C(O)/C=C\C(=O)O (configuration not stated) | – | 200 | – |
| CN1C/C(=C\c2ccccc2)C2=NN(CCO)C(c3ccccc3)C2C1.Cl (configuration not stated) | 41 | 200 | – |
| CN(C)CCN1N=C2/C(=C/c3ccccc3)CN(C)CC2C1c1ccccc1.Cl (configuration not stated) | – | 25 | Activity (Rattus norvegicus [6]): Toxic |
| CC(=O)CCN1C/C(=C\c2ccccc2)C2=NN(C)C(c3ccccc3)C2C1.Cl (configuration not stated) | – | >200 | – |
| CN1C/C(=C\c2ccccc2)C2=NN(C)[C@@H](c3ccccc3)[C@@H]2C1.Cl | 22 | 50 | – |
| CN1N=C2/C(=C/c3ccccc3)CN(C(=N)N)CC2C1c1ccccc1.Cl (configuration not stated) | – | 200 | – |
| CCCCN1C/C(=C\c2ccccc2)C2=NN(C)C(c3ccccc3)C2C1.Cl (configuration not stated) | – | 100 | – |
| CN(C)CCCN1N=C2/C(=C\c3ccccc3)CCCC2C1c1ccccc1.O=C(O)C(=O)O (configuration not stated) | – | 50 | – |
| CN(C)CCCN1N=C2/C(=C/c3ccccc3)CN(C)CC2C1c1ccccc1.Cl (configuration not stated) | – | 100 | – |
| COc1ccc(/C=C2\CN(C)CC3C2=NN(C)C3c2ccc(OC)cc2)cc1.Cl (configuration not stated) | 29 | >200 | – |
| CC(=O)N1N=C2/C(=C/c3ccccc3)CN(C)CC2C1c1ccccc1.Cl (configuration not stated) | – | 200 | – |
